Data reported in ChEMBL document CHEMBL3351863, “Optimization of 2-phenyl-pyrimidine-4-carboxamides towards potent, orally bioavailable and selective P2Y(12) antagonists for inhibition of platelet aggregation” (Bioorg Med Chem Lett, 2014).

Legend:
[1] = tested on: Platelet; experiment: Inhibition of ADP-induced platelet aggregation in human platelet rich plasma assessed as remaining activity at 500 nM by in-vitro light transmission aggregometry assay; type: functional
In short: (§1)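 Light transmission aggregometry in human platelet-rich plasma; compound incubated, aggregation triggered with 3 µM ADP; remaining activity (RA) recorded at a single compound level (1000, 500 or 100 nM).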

[2] = tested on: Platelet; experiment: Inhibition of ADP-induced platelet aggregation in human platelet rich plasma assessed as remaining activity at 100 nM by in-vitro light transmission aggregometry assay; type: functional; in short: as §1
[3] = tested on: Platelet; experiment: Inhibition of ADP-induced platelet aggregation in human platelet rich plasma by in-vitro light transmission aggregometry assay; type: functional; details: Homo sapiens, Platelet, Plasma
In short: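 Human platelet-rich plasma incubated with compound, aggregation induced by 3 µM ADP and read by light transmission aggregometry; IC₅₀ derived from concentration–response curve.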

[4] = Potency shift, ratio of IC50 for inhibition of ADP-induced platelet aggregation in human platelet rich plasma to IC50 for displacement of [3H]-2-methyl-thio-adenosine 5'-diphosphate from human recombinant P2Y12 expressed in CHO cell membranes
[5] = Solubility in neutral pH; type: physicochemical
[6] = Solubility in basic pH; type: physicochemical
[7] = molecular target: T1, Cytochrome P450 3A4 (Homo sapiens, UniProt P08684); experiment: Inhibition of CYP3A4 in human liver microsomes assessed as reduction in midazolam 1'-hydroxylation; type: ADME
[8] = molecular target: T1, Cytochrome P450 3A4; experiment: Inhibition of CYP3A4 in human liver microsomes assessed as reduction in testosterone 6beta-hydroxylation; type: ADME
[9] = molecular target: Cytochrome P450 2D6 (Homo sapiens, UniProt P10635); experiment: Inhibition of CYP2D6 in human liver microsomes assessed as reduction in dextromethorphan-O demethylation; type: ADME
[10] = molecular target: Cytochrome P450 2C9 (Homo sapiens, UniProt P11712); experiment: Inhibition of CYP2C9 in human liver microsomes assessed as reduction in diclofenac 4'-hydroxylation; type: ADME
[11] = tested on: Liver microsome; experiment: Metabolic stability assay in human liver microsomes assessed as parent drug disappearance at 1 uM after 20 mins by HPLC and mass spectrometry method; type: ADME
[12] = tested on: Liver microsome; experiment: Metabolic stability assay in rat liver microsomes assessed as parent drug disappearance at 1 uM after 20 mins by HPLC and mass spectrometry method; type: ADME
[13] = molecular target: Voltage-gated inwardly rectifying potassium channel KCNH2 (Homo sapiens, UniProt Q12809); experiment: Inhibition of human ERG expressed in HEK cells by patch-clamp assay; type: cell-based; details: hek293
[14] = tested on: Rattus norvegicus; experiment: AUC in Wistar rat at 10 mg/kg, po; type: ADME, organism-based, Plasma; design: dose 10 mg/kg, route oral; details: in vivo
In short: (§2)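 Rats dosed by iv infusion at 1 mg/kg (n = 2) or orally at 10 mg/kg (n = 3); plasma levels measured, limit of quantification ca. 1 ng/mL.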

[15] = tested on: Rattus norvegicus; experiment: (§3) Cmax in Wistar rat at 10 mg/kg, po; type: ADME, organism-based; design: dose 10 mg/kg, route oral; details: in vivo, BLD = below limit of detection; in short: as §2
[16] = molecular target: P2Y purinoceptor 12 (Homo sapiens, UniProt Q9H244); experiment: Displacement of [3H]-2-methyl-thio-adenosine 5'-diphosphate from human recombinant P2Y12 expressed in CHO cell membranes by scintillation counting method
In short: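 CHO cells expressing recombinant P2Y₁₂ receptors, incubated with tritium-labeled 2-methyl-thio-adenosine 5'-diphosphate plus test compound; IC₅₀ from displacement curves, each point in triplicate; reference compound run with every compound set, and set re-analyzed if its IC₅₀ fell outside pre-set 95% confidence interval.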

[17] = Protein binding in human plasma; type: ADME, cell-free; details: read-out: PPB (converted)
[18] = Volume of distribution at steady state in Wistar rat at 1 mg/kg, iv or 10 mg/kg, po; type: ADME, organism-based; details: in vivo, read-out: Vdss; in short: as §2
[19] = Half life in Wistar rat at 1 mg/kg, iv or 10 mg/kg, po; type: ADME, organism-based; details: in vivo; in short: as §2
[20] = as §3; type: ADME, organism-based; design: dose 10 mg/kg, route oral; details: Wistar, in vivo; in short: as §2
[21] = tested on: Rattus norvegicus; experiment: Oral bioavailability in Wistar rat at 10 mg/kg; type: ADME, organism-based; details: in vivo; in short: as §2

T1 sequence (P08684 whole entry): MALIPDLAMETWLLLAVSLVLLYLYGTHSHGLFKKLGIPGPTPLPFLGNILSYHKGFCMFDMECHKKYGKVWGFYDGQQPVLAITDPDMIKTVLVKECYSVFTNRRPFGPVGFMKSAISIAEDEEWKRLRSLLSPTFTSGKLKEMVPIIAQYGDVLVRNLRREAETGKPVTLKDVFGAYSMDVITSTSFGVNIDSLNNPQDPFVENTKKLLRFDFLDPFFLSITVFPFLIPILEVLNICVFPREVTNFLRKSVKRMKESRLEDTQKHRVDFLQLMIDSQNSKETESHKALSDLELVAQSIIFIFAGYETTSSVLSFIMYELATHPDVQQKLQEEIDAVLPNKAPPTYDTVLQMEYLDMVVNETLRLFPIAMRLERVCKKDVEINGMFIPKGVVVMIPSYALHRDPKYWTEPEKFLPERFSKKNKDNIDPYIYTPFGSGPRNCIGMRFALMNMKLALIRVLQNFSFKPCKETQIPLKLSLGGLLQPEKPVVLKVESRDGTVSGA
Sequence of Cytochrome P450 2D6 (P10635 whole entry): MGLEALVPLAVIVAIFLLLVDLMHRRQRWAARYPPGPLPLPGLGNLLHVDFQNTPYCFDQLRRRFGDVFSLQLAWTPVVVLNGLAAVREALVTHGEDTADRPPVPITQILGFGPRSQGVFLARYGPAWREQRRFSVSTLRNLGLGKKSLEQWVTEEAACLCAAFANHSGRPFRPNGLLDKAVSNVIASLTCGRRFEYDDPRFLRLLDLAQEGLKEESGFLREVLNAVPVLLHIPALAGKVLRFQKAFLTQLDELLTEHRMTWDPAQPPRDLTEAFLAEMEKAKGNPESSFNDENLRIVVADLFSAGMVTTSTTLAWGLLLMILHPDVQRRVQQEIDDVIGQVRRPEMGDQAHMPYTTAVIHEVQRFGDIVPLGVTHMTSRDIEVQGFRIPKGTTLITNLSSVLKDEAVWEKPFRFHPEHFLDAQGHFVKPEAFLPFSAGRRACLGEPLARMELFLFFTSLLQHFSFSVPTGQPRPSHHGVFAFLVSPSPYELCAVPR
Sequence of Voltage-gated inwardly rectifying potassium channel KCNH2 (Q12809 whole entry): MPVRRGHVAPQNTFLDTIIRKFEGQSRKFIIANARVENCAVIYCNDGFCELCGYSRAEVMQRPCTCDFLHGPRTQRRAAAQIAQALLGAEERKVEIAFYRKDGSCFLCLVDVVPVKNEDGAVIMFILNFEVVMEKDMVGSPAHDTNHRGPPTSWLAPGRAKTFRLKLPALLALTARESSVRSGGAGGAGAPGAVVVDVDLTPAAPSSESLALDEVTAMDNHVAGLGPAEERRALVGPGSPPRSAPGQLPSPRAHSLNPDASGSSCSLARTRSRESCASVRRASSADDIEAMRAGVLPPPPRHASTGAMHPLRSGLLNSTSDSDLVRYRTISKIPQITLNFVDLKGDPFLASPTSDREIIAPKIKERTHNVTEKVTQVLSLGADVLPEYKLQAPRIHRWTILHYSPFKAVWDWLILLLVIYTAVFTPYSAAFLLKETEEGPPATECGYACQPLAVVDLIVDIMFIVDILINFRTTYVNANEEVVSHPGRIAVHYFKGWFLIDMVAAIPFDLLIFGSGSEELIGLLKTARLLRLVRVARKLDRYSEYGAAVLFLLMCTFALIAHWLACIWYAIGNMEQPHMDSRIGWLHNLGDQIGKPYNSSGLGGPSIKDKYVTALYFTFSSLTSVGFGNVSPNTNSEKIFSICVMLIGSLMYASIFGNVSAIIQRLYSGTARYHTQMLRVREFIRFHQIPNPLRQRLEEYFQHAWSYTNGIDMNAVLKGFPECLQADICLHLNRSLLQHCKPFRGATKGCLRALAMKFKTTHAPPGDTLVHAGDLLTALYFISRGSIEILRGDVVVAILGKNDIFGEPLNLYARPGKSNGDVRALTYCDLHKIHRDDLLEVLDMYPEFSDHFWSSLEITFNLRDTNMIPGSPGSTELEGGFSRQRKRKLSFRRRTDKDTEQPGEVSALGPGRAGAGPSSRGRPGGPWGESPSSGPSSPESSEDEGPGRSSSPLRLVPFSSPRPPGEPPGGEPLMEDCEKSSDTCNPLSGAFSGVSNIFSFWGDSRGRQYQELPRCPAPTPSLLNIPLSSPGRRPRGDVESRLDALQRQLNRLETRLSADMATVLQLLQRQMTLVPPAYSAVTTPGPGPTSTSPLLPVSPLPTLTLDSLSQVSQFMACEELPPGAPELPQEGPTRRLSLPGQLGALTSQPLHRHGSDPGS
Sequence of Cytochrome P450 2C9 (P11712 whole entry): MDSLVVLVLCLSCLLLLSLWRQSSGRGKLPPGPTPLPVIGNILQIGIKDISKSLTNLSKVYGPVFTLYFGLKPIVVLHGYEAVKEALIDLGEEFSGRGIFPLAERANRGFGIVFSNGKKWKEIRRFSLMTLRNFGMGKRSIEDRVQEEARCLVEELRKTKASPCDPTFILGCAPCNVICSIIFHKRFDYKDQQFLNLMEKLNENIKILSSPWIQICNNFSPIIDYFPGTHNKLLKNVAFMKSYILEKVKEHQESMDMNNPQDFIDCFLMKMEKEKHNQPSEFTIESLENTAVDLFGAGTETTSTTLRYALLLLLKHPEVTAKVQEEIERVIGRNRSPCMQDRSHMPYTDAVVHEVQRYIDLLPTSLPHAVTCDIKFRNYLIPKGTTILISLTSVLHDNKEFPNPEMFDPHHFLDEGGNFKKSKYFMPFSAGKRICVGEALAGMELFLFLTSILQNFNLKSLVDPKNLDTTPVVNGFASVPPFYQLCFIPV
Sequence of P2Y purinoceptor 12 (Q9H244 whole entry): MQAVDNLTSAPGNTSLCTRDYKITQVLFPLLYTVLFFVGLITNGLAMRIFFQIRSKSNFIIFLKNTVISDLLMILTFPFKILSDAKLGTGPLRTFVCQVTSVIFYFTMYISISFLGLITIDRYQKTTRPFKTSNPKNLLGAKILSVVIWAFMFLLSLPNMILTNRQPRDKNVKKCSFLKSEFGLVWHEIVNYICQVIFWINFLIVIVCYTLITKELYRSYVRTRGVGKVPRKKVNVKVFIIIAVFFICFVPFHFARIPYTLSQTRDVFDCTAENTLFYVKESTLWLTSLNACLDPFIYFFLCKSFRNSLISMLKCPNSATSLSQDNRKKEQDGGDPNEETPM

IC50 [3] [nM]	solubility [5]	solubility [6]	inhibition (INH) [7]	inhibition (INH) [8]	inhibition (INH) [9]	inhibition (INH) [10]	Stability [11]	Stability [12]	SMILES	Activity [1] [%]	Activity [2] [%]	Ratio IC50 [4]	inhibition (INH) [13]	also measured
126	soluble	soluble	Not Active	Not Active	Not Active	Not Active	Stable	Stable	CCOC(=O)N1CCN(C(=O)[C@H](CCC(=O)O)NC(=O)c2cc(-c3ccc[n+]([O-])c3)nc(-c3ccccc3)n2)CC1	<30	<70	0.98	Not Active	AUC ([14]; BLD = below limit of detection): BLD; Cmax [15]: BLD
114	soluble	soluble	Not Active	Not Active	Not Active	Not Active	Stable	Stable	CCOC(=O)N1CCN(C(=O)[C@H](CCC(=O)O)NC(=O)c2cc(NCCO)nc(-c3ccccc3)n2)CC1	<30	<70	0.67	Not Active	IC50 [16]: 169 nM; fraction unbound [17]: 0.135; Vd [18]: 1 L/kg; half-life [19]: 12 min; AUC [14]: 8.44 nM·h; Cmax [20]: 17.5 nM; F [21]: 3%
